# This is a sample that favours compounds with a hit; in the whole collection about 4.2% have one here.
# WT yeast gro inh = growth inhibition of WT strain, primary screen, mitochondrial fusion inhibitor project, WT and mutant strains, chemical genetic; mitochondrial fusion phenotypic screen; inhibition, % at 10 µM; hit rate 2.1% among 190,000; AID 1362, 2008; in the data active = inhibition above about 58%; tested in S. cerevisiae
# SKKanGAS inh = S. pyogenes SKKanGAS growth inhibitors in kanamycin, primary screen, streptokinase expression inhibitor project, SKKanGAS strain, BacTiter-Glo luminescence; 6 h; AID 1662, 2009; hit rate 1.3% among 300,000; inhibition, % at 7.5 µM;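 active = mean replicate score, as percent of positive control median, at least 50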;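 also: strain carries kanamycin resistance gene driven by streptokinase promoter and grows in 40 µg/ml kanamycin; loss of luminescence reflects streptokinase promoter inhibition or plain growth inhibition; 0% = median of DMSO wells and 100% = positive control at its reference dose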
# KCC2 mod = KCC2 cotransporter modulators, thallium flux, primary screen, cell-based, HEK293 KCC2, FluoZin-2 fluorescence, MLSMR; Solute carrier family 12 member 5 (Homo sapiens), Q9H2X9; KCC2 cells, thallium flux FluoZin-2 fluorescence; B-score of Tl+ flux slope (higher = more flux/activation; lower = inhibition) at 10 µM; hit rate 2.2% among 190,000;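 active = thallium flux slope and its plate-corrected score both differing from the plate sample mean at a set confidence after two filtering rounds, in either direction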;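 also: slope of fluorescence scaled to starting intensity during 10 to 20 s after thallium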
# Autophagy mod = autophagy modulators in MEF cells, primary screen, imaging, high-content, MEF GFP-LC3; hit rate 0.98% among 190,000; AID 463193, 2010; calls only at 10 µM (by protocol); MEF GFP-LC3 puncta imaging; test concentration mostly 10 µM;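 active = percentage of spot-positive cells more than 3 SD above its plate mean, without a fluorescence outlier flag or 80% toxicity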;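 also: spot-positive cell cutoff set from DMSO-treated cells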
# Rad51 HR inh = human RAD51 strand exchange inhibitors, primary screen, biochemical, fluorescence; inhibition, % at 10 µM; DNA repair protein RAD51 homolog 1 (Homo sapiens), Q06609; AID 1385, 2008; hit rate 0.085% among 200,000; hRad51 DNA strand exchange, fluorescence dequenching;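 active = inhibition above 40% at the single screening dose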;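 also: 0% = DMSO control wells and 100% = blanks with heterologous ssDNA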
# Target sequence (Q06609 whole entry, looked up): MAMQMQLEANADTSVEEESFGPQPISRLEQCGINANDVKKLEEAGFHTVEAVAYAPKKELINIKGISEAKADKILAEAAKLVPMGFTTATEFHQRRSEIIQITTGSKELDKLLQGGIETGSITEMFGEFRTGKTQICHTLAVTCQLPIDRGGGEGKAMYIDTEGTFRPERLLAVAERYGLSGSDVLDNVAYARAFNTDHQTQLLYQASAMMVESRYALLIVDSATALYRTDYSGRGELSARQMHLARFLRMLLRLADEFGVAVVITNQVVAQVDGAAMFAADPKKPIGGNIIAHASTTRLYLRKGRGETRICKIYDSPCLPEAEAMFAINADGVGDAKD
#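 Test system – preformed human Rad51 ssDNA filaments · Reagent – Donor/quencher-labelled 47-bp dsDNA substrate · Incubation – 37 °C 15-min filament assembly, 30-min compound preincubation, 15-min exchange · Signal – FRET fluorescence dequenching, excitation 485 nm, emission 520 nm · Read-out – percent inhibition from fluorescence, normalised to plate control and blank means · Benchmarks – plate control and blank wells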
# Insulin prom up = insulin promoter activators in MIN6 cells, imaging, high-content screening, mouse beta cells; MIN6 insulin promoter-GFP reporter; active compounds read high; AID 1625, 2009; hit rate 0.3% among 190,000; z-score at 5 µM;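 active = z-score above 3 at 5 µM with at least 500 cells counted in the well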
# * marks the source's active call; other numbers are inactive results; i = inactive; ? = inconclusive; . = no result given; + = active, no number.
SMILES,WT yeast gro inh,SKKanGAS inh,KCC2 mod,Autophagy mod,Rad51 HR inh,Insulin prom up
COc1ccc(C(=O)O)cc1NC(=S)NC(=O)c1ccc(-c2ccc(Cl)cc2)o1,-2.4,50.7*,-2.2,i,-61.0,-0.59
CS(=O)(=O)N(CC(=O)NCc1ccncc1)C1CCCCC1,2.9,-3.6,0.942,i,.,0.83
N#Cc1ccc(-c2ccccc2)nc1SCC(=O)c1cccc(Cl)c1,11.2,-0.1,0.0672,+,-9.3,.
Cc1cccc(CC2S/C(=N/c3ccccn3)NC2=O)c1 (centres undefined),14.4,18.2,-0.00367,+,1.0,0.18
CCN(CC)CCNC(=O)c1ccc(NC(=O)C2CCN(c3ncnc4sc(C)c(C)c34)CC2)cc1,.,2.6,.,.,.,.
CCOC(=O)c1c(-c2ccccc2)csc1NC(=S)NC,-2.4,1.1,35.6*,i,0.7,-0.39
CC1(C)CC[C@]2(C(=O)O)[C@H](O)C[C@]3(C)C(=CCC4[C@@]5(C)C[C@H](O)[C@H](O)[C@@](C)(CO)C5CC[C@]43C)[C@@H]2C1 (some centres undefined),.,-5.9,.,.,.,.
O=c1cc(O)c2c(=O)n(-c3ccccc3)c3ccccc3c2o1,15.9,102.4*,.,i,.,1.39
COc1cnc(-c2ccccn2)nc1Oc1c(C)cccc1C,27.2,56.8*,.,i,14.2,-2.99
Cc1csc2nc(CSc3nncn3-c3ccccc3)c(Br)n12,-0.3,-3.8,1.41,i,1.8,0.54
O=C(NCc1ccccn1)Nc1cc(Cl)cc(Cl)c1,.,76.9*,.,.,.,.
CCNC(=O)CC1SC(=Nc2ccc(C)c([N+](=O)[O-])c2)N(C)C1=O (centres undefined),.,-13.5,.,.,.,.
O=C1CCCc2oc3c(cc(NS(=O)(=O)c4ccc5c6c(cccc46)C(=O)N5)c4ccccc43)c21,.,53.7*,-2.1,.,14.9,-0.51
Oc1c(C(Nc2cccc(C(F)(F)F)c2)c2ccncc2)ccc2cccnc12 (centres undefined),35.0,60.2*,-1.13,i,0.5,-0.93
COc1ccc(-c2c(NC(C)=O)n(C)c3ccccc3c2=O)cc1,-8.2,-1.2,.,i,5.5,0.14
CCn1c(NC(=O)c2ccc(F)cc2)c2ccccc2nc1=O,58.2*,6.3,-0.87,i,-2.7,0.29
O=C(COc1ccccc1-c1ccccc1)N/N=C/c1cccc2ccccc12,42.1,43.9,-0.232,+,1.4,-2.08
COc1ccc2nc(C3CCCCC3)nc(C3CCCCC3)c2c1,.,90.1*,.,.,.,.
CC(=O)Nc1sc2c(c1-c1nc3ccccc3s1)CCN(C(C)C)C2,58.4*,.,0.44,i,.,?
C/C(=N\Nc1ccc(Cl)c(Cl)c1)c1ccc(-n2ccnc2)cc1,68.8*,81.3*,0.258,i,7.3,-0.29
CC(=O)Cn1nnc2sc3c(c2c1=O)CCC(C(C)(C)C)C3 (centres undefined),15.8,2.7,-1.67,i,-1.8,-1.22
CCOC(=O)/C=c1\s/c(=C\c2sccc2C)c(=O)n1CC(=O)NCc1ccc(C)cc1,-5.5,-3.7,0.0205,+,.,-0.2
CN(C)c1ccc(C2CC(=O)C=C(Nc3ccccc3N)C2)cc1 (centres undefined),.,-1.4,-2.2,.,-13.3,0.45
COc1ccc(CN2CCN(CC(O)Cn3c4ccccc4c4ccccc43)CC2)cc1 (centres undefined),85.6,1.0,0.767,i,-3.5,-1.25
O=C(Cc1ccccc1)Nc1nc(=O)c2ccccc2s1,-6.1,-8.9,4.12*,i,9.2,-0.43
SMILES,WT yeast gro inh,SKKanGAS inh,KCC2 mod,Autophagy mod,Rad51 HR inh,Insulin prom up
COc1cc(/C=N/n2cnnc2)ccc1OCc1ccccc1,64.2*,-11.8,0.445,i,-2.6,-0.22
COc1ccccc1NC(=S)N(Cc1ccccn1)Cc1ccccc1Cl,67.1*,11.6,-0.357,i,-0.2,-0.38
Cc1ccn2c(Nc3ccccc3C)c(-c3ccccn3)nc2c1,72.5*,95.5*,-0.048,i,-24.6,-3.6
C=C(C)C1Cc2c(C)nn(-c3ccccc3)c2C1 (centres undefined),21.2,1.2,-0.57,i,-5.8,0.07
Cn1cnnc1SCC(=O)NC1CCCN(Cc2ccccc2F)C1 (centres undefined),.,0.2,.,.,.,.
CCS(=O)(=O)N1CCC(C(=O)O)CC1,9.7,-7.9,-0.355,i,-2.1,0.06
O=C(c1cc(-c2ccccc2)n[nH]1)N1CCc2c([nH]c3ccccc23)C1c1ccccn1 (centres undefined),70.7,74.8*,0.0966,i,2.1,.
Cc1ccc(Oc2ncccc2N)c2c1CCC2,.,-3.0,-1.04,.,-19.5,0.61
O=C(/C=C/c1ccco1)Nc1scc(-c2ccccc2)c1C(=O)O,.,13.9,.,.,13.4,0.36
COc1ccc(NC(=O)/C=C/c2c(Cl)nc3ccccn23)cc1,-0.3,-10.4,-1.18,i,.,-0.83
COc1cc(C(=O)NNC(=S)NC(=O)c2ccccc2C)cc(OC)c1OC,-24.6,59.9*,2.19,i,-50.1,0.06
COc1cc(/C=N/NC(=O)c2cc(-c3cccn3C)n[nH]2)cc(OC)c1OC,7.7,62.8*,.,i,4.9,-0.99
Cc1cc(C)[n+](-c2ccc(Oc3ccccc3)c(S(=O)(=O)[O-])c2)[nH]1,.,-2.0,-0.00171,.,-4.3,0.41
Cc1ccc(NC(=O)C(=O)c2ccc(C)cc2)cc1,.,-4.5,.,.,.,.
COc1ccc(OCc2cc(C(=O)N(C)Cc3cc(C)no3)no2)c(Cl)c1,.,-5.3,.,.,.,.
Cc1ccc(S(=O)(=O)NC(=O)NN2CCCCCC2)cc1,1.2,-2.9,0.053,+,-4.8,.
S=c1nc(-c2ccccc2)n(Cc2ccco2)c2c1CCCC2,14.0,.,15.2*,i,-12.7,-0.6
COc1ccc(OC(=O)COc2ccccc2C)cc1,.,8.3,.,.,.,.
Cc1c(CN2CCC(Oc3ccc(C(=O)N4CCCCC4)cc3)CC2)cnn1C,.,12.6,.,.,.,.
N#Cc1sc2nc(C3CC3)cc(-c3ccc(Cl)cc3)c2c1N,72.0*,8.6,-0.741,i,23.8,.
